An excerpt weighted towards active compounds, which were near 1.3% of everything screened.
ABHD4 inh: inhibitors of mouse ABHD4; inhibition, % at 8.92 µM; AID 720543; hit rate 0.54% among 370,000; Q8VD66; purified mABHD4, FP-Rh probe fluorescence polarization;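 active = inhibition exceeding the mean over every tested compound plus 3 SD, cut at about 30% in these data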
Target sequence (Q8VD66 whole entry, looked up): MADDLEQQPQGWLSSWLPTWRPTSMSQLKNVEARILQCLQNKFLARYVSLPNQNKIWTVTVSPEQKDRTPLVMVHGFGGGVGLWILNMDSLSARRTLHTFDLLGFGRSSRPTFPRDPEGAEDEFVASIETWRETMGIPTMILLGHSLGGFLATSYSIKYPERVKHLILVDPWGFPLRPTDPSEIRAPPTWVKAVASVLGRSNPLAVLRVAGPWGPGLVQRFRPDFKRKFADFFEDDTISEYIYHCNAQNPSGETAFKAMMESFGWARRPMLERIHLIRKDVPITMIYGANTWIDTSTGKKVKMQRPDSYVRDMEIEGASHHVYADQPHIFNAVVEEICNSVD
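Test system: mouse ABHD4 enzyme, wild type. Reagent: FP-Rh fluorescent activity-based probe, added after compound pre-incubation. Timing: pre-incubation 45 min, probe exposure 60 min, at 25 °C. Technique: FP readout, ex 525 nm / em 598 nm. Benchmarks: high control S159A mutant with DMSO, low control median of compound wells.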
TCR-CD3 inh: human TCR-CD3 binding inhibition | TAMRA-labeled TCR probe fluorescence, biochemical | inhibition, % at 9.4 µM | hit rate 0.37% among 360,000 | AID 651800; in the data active = inhibition above about 19%;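 note: recombinant mutant TCR 2C K166C tagged with TAMRA read by polarization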
HTRA1 inhibitor: blocks human HTRA1 serine peptidase | recombinant HTRA1, FP-rhodamine activity-based probe, fluorescence polarization | Q92743 | AID 504803 | inhibition, % at 5.96 µM | hit rate 0.5% among 340,000; in the data active = inhibition above about 36%
DDE Tn6 FP inh: DD(E)-Tn6 binding inhibition, primary FP screen; inhibition, % at 8.3 µM; hit rate 0.21% among 370,000; AID 720509; P02675; Fibrin DD(E) TRITC-Tn6 fluorescence polarization displacement;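 active = inhibition above a per-campaign cutoff: mean of compounds within control limits plus 3 SD, cut at about 15% in these data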
Tn7 DDE FP: inhibitors of Tn7 peptide binding to human fibrin DD(E); FP displacement of FITC-Tn7 peptide from fibrin DD(E); 0% = median of compound wells per plate; hit rate 0.13% among 370,000; P02675; inhibition, % at 8.3 µM;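 active = inhibition above the mean of compounds falling within the control limits plus 3 SD of them, cut at about 14% in these data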
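system = human fibrin DD(E) protein | quantity = DD(E) 2 µM final | medium = Tris/NaCl/CaCl2 buffer, pH 7.8 | also added = labelled Tn7 tracer, 0.1 µM | compound dosing = single point at 8.3 µM | timing = compound with protein 10 min, then 3 h after probe, room temperature | signal = FP measurement | benchmarks = Aha-Tn7 high control | repeats = one replicate per compound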
Tn7 DDE conf: confirmation of inhibitors of Tn7 binding to human fibrin DD(E); shares compounds with Tn7 DDE FP; AID 720628; hit rate 5% among 460; FP displacement of TRITC-Tn7 peptide from DD(E); 0% set at plate's compound-well median; inhibition, % at 8.3 µM;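 active = inhibition above the campaign cutoff, the mean of compounds within control limits plus 3 SD, cut at about 14% in these data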;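 note: displacers lower polarization since freed probe rises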
Tn7 DDE ctr: counter-screen for inhibitors of Tn7 peptide binding to fibrin DD(E) | shares compounds with Tn7 DDE FP | TRITC-Tn7 probe displacement, fluorescence polarization | inhibition, % at 8.3 µM | hit rate 3% among 460 | AID 720633;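 active = inhibition above the cutoff, the mean of compounds lying between the control bounds plus 3 SD of those compounds, cut at about 17% in these data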
Each line names hits and unclear results; the compound was inactive in the other large screens (follow-up assays come after a bar, where shown).

O=C1/C(=C\c2ccc(O)c(O)c2)SC(=S)N1Cc1ccccc1	none
O=C(CN1CCN(c2ccccn2)CC1)N(c1ccccc1)c1ccc2ccccc2c1	Tn7 DDE FP 14.6 | Tn7 DDE conf inactive | Tn7 DDE ctr inactive
CCOC(=O)C1=CCN(S(=O)(=O)c2cccc(Cl)c2)C1c1cccc(Cl)c1 (stereo unspecified)	Tn7 DDE FP 15.6 (no result: HTRA1 inhibitor) | Tn7 DDE conf inactive | Tn7 DDE ctr inactive
CC1(c2ccc(Cl)cc2)NC(=O)N(CC(=O)N2CCc3ccccc3C2)C1=O (stereo unspecified)	Tn7 DDE FP 15.2 | Tn7 DDE conf inactive | Tn7 DDE ctr inactive
CC(/C=C1\SC(=S)N(CCC(=O)Nc2ccc(O)cc2)C1=O)=C\c1ccccc1	none
CSc1ccccc1C(=O)NCC1CCCO1 (stereo unspecified)	none
Cc1ccc(C2C(C(=O)c3cccs3)=C(O)C(=O)N2c2nnc(C)s2)cc1 (stereo unspecified)	Tn7 DDE FP 31.6 | Tn7 DDE conf inactive | Tn7 DDE ctr inactive
COc1cc(C=Nc2cccc(C)c2)c(O)c([N+](=O)[O-])c1	none
CC(=O)Nc1ccccc1-c1nnn(CC(=O)Nc2ccc3c(c2)OCCO3)n1	none
CC1CCC(NC(=O)c2cc3c(=O)n(C)c4ccccc4c3n2C)CC1 (stereo unspecified)	Tn7 DDE FP 14.3 | Tn7 DDE conf inactive | Tn7 DDE ctr inactive
COC(=O)C1=C(C)N(Cc2ccc(C(F)(F)F)cc2)C(=NCc2ccccc2)NC1c1cccc(C(F)(F)F)c1 (stereo unspecified)	none (no result: HTRA1 inhibitor)
O=C(CP(=O)(c1ccccc1)c1ccccc1)Nn1cnnc1	Tn7 DDE FP 16.5 | Tn7 DDE conf inactive | Tn7 DDE ctr inactive
COc1ccc(-n2nnnc2SCC(N)=O)cc1	none
O=C(Nc1cccnc1)c1ccc([N+](=O)[O-])cc1Cl	Tn7 DDE FP 16.2 | Tn7 DDE conf inactive | Tn7 DDE ctr inactive
Cc1ccc(CNC(=O)Cn2c(=O)c3sccc3n(Cc3ccc([N+](=O)[O-])cc3)c2=O)cc1	none
CCOC(=O)c1c(-c2ccc(OC)c(OC)c2)csc1NC(=O)C1CCCO1 (stereo unspecified)	none
O=C(NCc1ccccn1)c1ccc(Cn2cc(C(F)(F)F)ccc2=O)cc1	none
COc1ccc(OC)c(NC(=O)c2ccc(-c3cccs3)cc2)c1	Tn7 DDE FP 14.8 | Tn7 DDE conf inactive | Tn7 DDE ctr inactive
O=C(NCc1ccc(Cl)cc1)c1ccc(Cn2cc(C(F)(F)F)ccc2=O)cc1	Tn7 DDE FP 48.7 | Tn7 DDE conf 26.9 | Tn7 DDE ctr inactive
COc1cc([N+](=O)[O-])ccc1NC(=S)NNC(=O)CCC(=O)Nc1ccccc1Cl	Tn7 DDE FP 14.6 | Tn7 DDE conf inactive | Tn7 DDE ctr inactive
COc1ccc(C(NC(C)=O)c2ccc3cccnc3c2O)c(OC)c1 (stereo unspecified)	none (no result: ABHD4 inh, TCR-CD3 inh, DDE Tn6 FP inh, Tn7 DDE FP)
O=C(N/C(C(=O)N1CCOCC1)=C(\Sc1ncccn1)c1ccccc1)c1ccccc1	Tn7 DDE FP 14.8 | Tn7 DDE conf inactive | Tn7 DDE ctr inactive
CCN(CC)C(=O)c1sc(NC(=O)c2ccc3c(c2)OCO3)c(C(N)=O)c1C	none
C#CCn1cc(/C=N/NC(=O)c2cc3ccccc3o2)c2ccccc21	Tn7 DDE FP 18.3 | Tn7 DDE conf 14.4 | Tn7 DDE ctr inactive
O=C1C=CC(O)(c2cc(=O)c3c(O)cc(O)cc3o2)C=C1	Tn7 DDE FP 14.5 | Tn7 DDE conf inactive | Tn7 DDE ctr inactive
Oc1ccc2ccccc2c1N=Nc1ccc(F)cc1	none
CCCC(=O)NC(c1ccc(N(C)C)cc1)c1c(O)ccc2ccccc12 (stereo unspecified)	none
Cc1c(N2C(=O)/C(=C3/C(=O)N(C)c4ccccc43)SC2=S)c(=O)n(-c2ccccc2)n1C	none
O=C(Nc1cccc(OC(F)(F)F)c1)c1ccc(-c2cccnc2)c2ccoc12	Tn7 DDE FP 14.0 (no result: HTRA1 inhibitor) | Tn7 DDE conf inactive | Tn7 DDE ctr inactive
O=C(NCCCC1CCCC1)C1CCC(=O)N(Cc2ccc(Cl)cc2)C1 (stereo unspecified)	Tn7 DDE FP 14.2 | Tn7 DDE conf inactive | Tn7 DDE ctr inactive
CCN(CC)C(=O)Cn1ncc2c1-c1ccccc1OC2	none
Cc1nc(NC(=O)/C=C/c2ccccc2)sc1C(=O)Nc1cccc(Cl)c1	none
O=C(c1cccc(F)c1)N1CCCC(c2nc(-c3cccs3)no2)C1 (stereo unspecified)	Tn7 DDE FP 15.3 (no result: TCR-CD3 inh, HTRA1 inhibitor) | Tn7 DDE conf inactive | Tn7 DDE ctr inactive
C#CCCC(=O)Nc1sc2c(c1-c1nc3ccccc3s1)CCN(C(C)C)C2	Tn7 DDE FP 16.2 (no result: TCR-CD3 inh, HTRA1 inhibitor) | Tn7 DDE conf 14.0 | Tn7 DDE ctr inactive
COc1cccc(NC(=O)C(c2ccccc2)N2CCN(CC(=O)N3CCOCC3)CC2)c1 (stereo unspecified)	Tn7 DDE FP 15.0 | Tn7 DDE conf inactive | Tn7 DDE ctr inactive
O=[N+]([O-])c1ccc(O)c(C=Nc2cccc3ccccc23)c1	none
Cc1cc(N2CCCCC2)nc(N2CCCCC2)n1	none
CC#CC[N+](C)(C)CCCCCCCC	none
CCc1ccc(C(=O)N2CCN(c3ccc(F)cc3)CC2)s1	Tn7 DDE FP 16.3 | Tn7 DDE conf inactive | Tn7 DDE ctr inactive
COCCN1C=C2C(=O)C(C)(OC(=O)CCC(=O)OC)C(=O)C(Br)=C2C=C1c1ccc(OC)cc1 (stereo unspecified)	none (no result: ABHD4 inh, TCR-CD3 inh, DDE Tn6 FP inh, Tn7 DDE FP)
COc1ccc(C(=O)Nc2nc(N3C(=O)c4ccccc4C3=O)n(-c3ccccc3)n2)cc1	none
O=C(CCl)NC(Cc1ccccc1)c1ccccc1 (stereo unspecified)	Tn7 DDE FP 14.7 | Tn7 DDE conf inactive | Tn7 DDE ctr inactive
Cc1cccc(NC(=O)c2cc(Cl)ccc2[N+](=O)[O-])c1	Tn7 DDE FP 14.0 | Tn7 DDE conf inactive | Tn7 DDE ctr inactive
Cc1ccc(NCc2ccccc2)cc1	none
COc1ccc(Cn2nnnc2C(c2ccc3ncccc3c2)N2CCN(C3CCCCC3)CC2)cc1 (stereo unspecified)	Tn7 DDE FP 14.3 | Tn7 DDE conf inactive | Tn7 DDE ctr inactive
CC1=CC2=NC(=O)CC(C)(C(=O)N(CC(=O)NC(C)(C)C)C3CCCC3)N2C=C1 (stereo unspecified)	none
COc1ccccc1-c1sc2ccccc2c1C#Cc1ccc(N(C)C)cc1	Tn7 DDE FP 13.9 | Tn7 DDE conf inactive | Tn7 DDE ctr inactive
COc1ccc(CCC(=O)N2CCN(c3ccccc3)CC2)cc1OC	Tn7 DDE FP 15.3 | Tn7 DDE conf inactive | Tn7 DDE ctr inactive
CCOC(=O)CC[C@@H]1CC[C@]2(CCCN(C(=O)c3ccccc3)C2)O1	none (no result: TCR-CD3 inh, HTRA1 inhibitor)

Assay outcomes from PubChem.
